Measurements reported in ChEMBL document CHEMBL5674876, “Epigenetic Activation of Pro-angiogenic Signaling Pathways in Human Endothelial Progenitors Increases Vasculogenesis” (Stem Cell Reports, 2017).
Activity calls are given as the source filed them. No cut-off for these calls is given here.

Tests used:
HUVEC [1] = assay: Effect on human umbilical cord derived endothelial colony forming cells assessed as increase in H3K4me3 level in presence of panobinostat measured after removal of drug by qRT-PCR analysis; type: functional, cell-based
[2] = target: Histone-lysine N-methyltransferase EZH2 (Homo sapiens) (UniProt Q15910); assay: Inhibition of EZH2 in human umbilical cord derived endothelial colony forming cells assessed as decrease in H3K27me2 level for 24 to 72 hrs by Western blotting analysis; type: cell-based; settings: Umbilical cord derived endothelial colony forming cell, dose 0.01-5 µM, time 24-72 hrs
Sequence of Histone-lysine N-methyltransferase EZH2 (Homo sapiens) (Q15910 whole entry, looked up): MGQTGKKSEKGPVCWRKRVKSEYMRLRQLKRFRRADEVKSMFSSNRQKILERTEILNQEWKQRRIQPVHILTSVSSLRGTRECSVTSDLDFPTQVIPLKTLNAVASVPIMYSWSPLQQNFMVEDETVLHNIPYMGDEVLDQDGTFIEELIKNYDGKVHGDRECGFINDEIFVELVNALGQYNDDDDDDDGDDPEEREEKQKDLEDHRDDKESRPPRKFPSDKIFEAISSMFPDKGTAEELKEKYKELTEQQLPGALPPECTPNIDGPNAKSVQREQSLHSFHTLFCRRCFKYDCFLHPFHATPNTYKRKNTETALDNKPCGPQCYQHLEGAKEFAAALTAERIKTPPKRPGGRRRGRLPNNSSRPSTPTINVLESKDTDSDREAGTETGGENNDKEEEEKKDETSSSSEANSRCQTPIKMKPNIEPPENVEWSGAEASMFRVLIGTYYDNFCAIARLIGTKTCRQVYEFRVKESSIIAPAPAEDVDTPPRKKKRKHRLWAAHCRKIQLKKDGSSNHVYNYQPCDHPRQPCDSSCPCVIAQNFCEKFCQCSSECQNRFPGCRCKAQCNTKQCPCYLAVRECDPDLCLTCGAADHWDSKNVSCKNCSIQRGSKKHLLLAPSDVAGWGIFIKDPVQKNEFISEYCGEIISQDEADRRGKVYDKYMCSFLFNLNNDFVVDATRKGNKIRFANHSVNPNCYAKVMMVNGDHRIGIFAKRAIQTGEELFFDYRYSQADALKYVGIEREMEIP
Method in brief: (§1)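 Human cord-blood ECFC clones, at least three independent, passages 3–6, grown in EGM-2 with 10% FBS. Histone methylation marks were assessed by western blot, with total histone H3 and H4 as loading controls.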

[3] = target: Histone-lysine N-methyltransferase EZH2 (Homo sapiens) (UniProt Q15910); assay: Inhibition of EZH2 in human umbilical cord derived endothelial colony forming cells assessed as decrease in H4K20me3 level at 0.01 to 5 uM measured after 24 to 72 hrs by Western blotting analysis; type: cell-based; settings: Umbilical cord derived endothelial colony forming cell, dose 0.01-5 µM, time 24-72 hrs; method in brief: as §1
[4] = target: Histone acetyltransferase p300 (Homo sapiens) (UniProt Q09472); assay: Inhibition of acetyl transferase P300 in human umbilical cord derived endothelial colony forming cells assessed as decrease in protein level by Western blotting analysis; type: cell-based; settings: Umbilical cord derived endothelial colony forming cell
Sequence of Histone acetyltransferase p300 (Homo sapiens) (Q09472 whole entry): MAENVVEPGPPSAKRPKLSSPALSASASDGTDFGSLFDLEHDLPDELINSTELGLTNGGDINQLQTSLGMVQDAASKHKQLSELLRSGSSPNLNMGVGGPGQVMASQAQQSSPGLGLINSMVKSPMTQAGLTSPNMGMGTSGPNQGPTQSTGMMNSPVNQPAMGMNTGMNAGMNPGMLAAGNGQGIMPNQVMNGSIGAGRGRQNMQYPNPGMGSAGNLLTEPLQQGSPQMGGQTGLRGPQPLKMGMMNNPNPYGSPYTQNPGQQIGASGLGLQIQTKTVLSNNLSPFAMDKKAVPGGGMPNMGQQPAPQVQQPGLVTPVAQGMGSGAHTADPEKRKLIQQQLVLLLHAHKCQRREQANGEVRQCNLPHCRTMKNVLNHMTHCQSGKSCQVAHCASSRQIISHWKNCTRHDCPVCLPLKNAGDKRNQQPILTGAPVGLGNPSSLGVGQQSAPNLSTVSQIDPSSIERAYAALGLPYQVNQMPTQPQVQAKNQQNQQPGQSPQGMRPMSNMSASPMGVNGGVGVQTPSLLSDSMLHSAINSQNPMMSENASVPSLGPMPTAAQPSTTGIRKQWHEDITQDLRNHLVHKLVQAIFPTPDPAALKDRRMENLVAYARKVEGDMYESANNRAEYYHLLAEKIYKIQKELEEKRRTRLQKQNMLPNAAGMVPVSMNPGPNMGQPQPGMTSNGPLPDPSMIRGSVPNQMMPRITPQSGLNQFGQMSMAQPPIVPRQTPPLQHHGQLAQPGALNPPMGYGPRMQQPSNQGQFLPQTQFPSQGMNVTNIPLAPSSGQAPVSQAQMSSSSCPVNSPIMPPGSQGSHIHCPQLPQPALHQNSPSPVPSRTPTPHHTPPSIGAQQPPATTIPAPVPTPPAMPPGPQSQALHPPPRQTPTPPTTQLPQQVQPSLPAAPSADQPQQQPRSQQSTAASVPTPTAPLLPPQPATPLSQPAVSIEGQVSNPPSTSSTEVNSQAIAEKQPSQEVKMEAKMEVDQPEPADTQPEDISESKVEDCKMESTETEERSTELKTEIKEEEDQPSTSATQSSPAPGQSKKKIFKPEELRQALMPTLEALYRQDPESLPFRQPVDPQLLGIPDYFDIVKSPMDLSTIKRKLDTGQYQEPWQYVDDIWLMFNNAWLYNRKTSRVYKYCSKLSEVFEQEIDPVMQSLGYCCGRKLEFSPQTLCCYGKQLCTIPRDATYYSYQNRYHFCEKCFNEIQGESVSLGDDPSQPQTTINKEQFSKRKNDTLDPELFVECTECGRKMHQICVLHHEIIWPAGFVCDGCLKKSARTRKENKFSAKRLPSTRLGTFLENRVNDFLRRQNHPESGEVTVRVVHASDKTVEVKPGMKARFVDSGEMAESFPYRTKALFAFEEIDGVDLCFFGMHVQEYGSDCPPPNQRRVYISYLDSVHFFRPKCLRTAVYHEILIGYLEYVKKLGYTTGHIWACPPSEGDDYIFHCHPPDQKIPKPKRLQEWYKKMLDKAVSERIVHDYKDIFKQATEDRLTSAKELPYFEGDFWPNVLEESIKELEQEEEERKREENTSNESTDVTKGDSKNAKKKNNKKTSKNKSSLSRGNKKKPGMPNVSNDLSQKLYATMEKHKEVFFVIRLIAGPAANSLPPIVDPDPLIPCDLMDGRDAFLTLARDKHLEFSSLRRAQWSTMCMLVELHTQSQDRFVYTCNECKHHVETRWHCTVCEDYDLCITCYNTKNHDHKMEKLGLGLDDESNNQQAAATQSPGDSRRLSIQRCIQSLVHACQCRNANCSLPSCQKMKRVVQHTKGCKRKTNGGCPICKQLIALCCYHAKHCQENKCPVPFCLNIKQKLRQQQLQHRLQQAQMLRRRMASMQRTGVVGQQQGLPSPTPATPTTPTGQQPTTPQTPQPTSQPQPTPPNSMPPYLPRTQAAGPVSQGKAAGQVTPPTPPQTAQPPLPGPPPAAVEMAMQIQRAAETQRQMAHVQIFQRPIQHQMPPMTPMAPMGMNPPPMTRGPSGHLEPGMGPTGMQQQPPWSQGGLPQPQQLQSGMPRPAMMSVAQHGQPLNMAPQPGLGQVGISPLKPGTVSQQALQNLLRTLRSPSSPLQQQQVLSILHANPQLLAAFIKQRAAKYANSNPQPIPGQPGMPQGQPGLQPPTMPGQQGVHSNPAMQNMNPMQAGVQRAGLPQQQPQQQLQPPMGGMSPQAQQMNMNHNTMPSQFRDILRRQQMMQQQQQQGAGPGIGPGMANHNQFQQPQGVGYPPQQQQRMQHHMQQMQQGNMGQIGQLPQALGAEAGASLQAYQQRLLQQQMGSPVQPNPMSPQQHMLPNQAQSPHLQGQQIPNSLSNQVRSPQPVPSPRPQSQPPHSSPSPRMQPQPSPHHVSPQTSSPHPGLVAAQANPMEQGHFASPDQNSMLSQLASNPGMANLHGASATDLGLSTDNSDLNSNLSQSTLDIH
Method in brief: (§2)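 Cord-blood ECFCs were treated with an EZH2 inhibitor at 5 μM for 72 hr, then an HDAC inhibitor at 10 nM for 2 hr, or with vehicle. Levels of the epigenetic enzymes were read by western blot, with tubulin as loading control.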

[5] = target: Histone deacetylase 1 (Homo sapiens) (UniProt Q13547); assay: Inhibition of deacetylase HDAC1 in human umbilical cord derived endothelial colony forming cells assessed as decrease in protein level by Western blotting analysis; type: cell-based; settings: Umbilical cord derived endothelial colony forming cell; method in brief: as §2
Sequence of Histone deacetylase 1 (Homo sapiens) (Q13547 whole entry): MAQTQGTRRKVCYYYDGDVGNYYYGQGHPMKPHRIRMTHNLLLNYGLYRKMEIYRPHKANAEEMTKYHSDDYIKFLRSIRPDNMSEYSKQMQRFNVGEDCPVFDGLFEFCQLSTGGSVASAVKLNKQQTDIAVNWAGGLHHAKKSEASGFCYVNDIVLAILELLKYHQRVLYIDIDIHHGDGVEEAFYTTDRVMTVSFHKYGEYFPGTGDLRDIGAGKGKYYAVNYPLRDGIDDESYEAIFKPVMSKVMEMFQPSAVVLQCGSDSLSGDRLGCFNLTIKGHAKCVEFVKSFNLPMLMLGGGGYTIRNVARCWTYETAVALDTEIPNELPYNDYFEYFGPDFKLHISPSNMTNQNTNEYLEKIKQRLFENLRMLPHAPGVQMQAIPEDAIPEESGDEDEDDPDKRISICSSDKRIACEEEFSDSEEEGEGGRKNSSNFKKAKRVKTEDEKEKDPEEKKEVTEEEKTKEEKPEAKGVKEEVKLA

[6] = system: Umbilical cord derived endothelial colony forming cell; assay: Inhibition of H3K27 demethylase UTX in human umbilical cord derived endothelial colony forming cells assessed as decrease in protein level by Western blotting analysis; type: cell-based; method in brief: as §2
[7] = target: DNA (cytosine-5)-methyltransferase 1 (Homo sapiens) (UniProt P26358); assay: Inhibition of DNMT1 in human umbilical cord derived endothelial colony forming cells assessed as decrease in protein level by Western blotting analysis; type: cell-based; settings: Umbilical cord derived endothelial colony forming cell
HUVEC [8] = assay: Resistance to induction of cell apoptosis in human umbilical cord derived endothelial colony forming cells in presence of panobinostat by annexin V staining analysis; type: functional, cell-based
Method in brief: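 ECFCs were pretreated with the epigenetic drugs or vehicle and kept in serum-containing EGM-2. Apoptosis was scored by flow cytometry after annexin V and 7-AAD staining. Values are expressed as percentage of vehicle-treated control, mean ±SEM, three independent experiments each in duplicate.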

[9] = system: Umbilical cord derived endothelial colony forming cell; assay: Activation of WNT pro-angiogenic pathway in human umbilical cord derived endothelial colony forming cells by measuring WNT9A level in presence of panobinostat by qRT-PCR analysis; type: cell-based; settings: filed as activator
[10] = system: Umbilical cord derived endothelial colony forming cell; assay: Activation of WNT pro-angiogenic pathway in human umbilical cord derived endothelial colony forming cells by measuring WNT4 level in presence of panobinostat by qRT-PCR analysis; type: cell-based; settings: filed as activator
[11] = system: Umbilical cord derived endothelial colony forming cell; assay: Activation of WNT pro-angiogenic pathway in human umbilical cord derived endothelial colony forming cells by measuring WNT11 level in presence of panobinostat by qRT-PCR analysis; type: cell-based; settings: filed as activator
[12] = system: Umbilical cord derived endothelial colony forming cell; assay: Activation of WNT pro-angiogenic pathway in human umbilical cord derived endothelial colony forming cells by measuring FZD1 level in presence of panobinostat by qRT-PCR analysis; type: cell-based; settings: filed as activator
[13] = system: Umbilical cord derived endothelial colony forming cell; assay: Activation of WNT pro-angiogenic pathway in human umbilical cord derived endothelial colony forming cells by measuring FZD5 level in presence of panobinostat by qRT-PCR analysis; type: cell-based; settings: filed as activator
[14] = system: Umbilical cord derived endothelial colony forming cell; assay: Activation of WNT pro-angiogenic pathway in human umbilical cord derived endothelial colony forming cells by measuring FZD7 level in presence of panobinostat by qRT-PCR analysis; type: cell-based; settings: filed as activator
[15] = system: Umbilical cord derived endothelial colony forming cell; assay: Activation of WNT pro-angiogenic pathway in human umbilical cord derived endothelial colony forming cells by measuring TCF7L1 level in presence of panobinostat by qRT-PCR analysis; type: cell-based; settings: filed as activator
[16] = system: Umbilical cord derived endothelial colony forming cell; assay: Activation of WNT pro-angiogenic pathway in human umbilical cord derived endothelial colony forming cells by measuring JAG1 level in presence of panobinostat by qRT-PCR analysis; type: cell-based; settings: filed as activator
[17] = system: Umbilical cord derived endothelial colony forming cell; assay: Activation of WNT pro-angiogenic pathway in human umbilical cord derived endothelial colony forming cells by measuring MML1 level in presence of panobinostat by qRT-PCR analysis; type: cell-based; settings: filed as activator
HUVEC [18] = assay: Effect on pro-angiogenic property in human umbilical cord derived endothelial colony forming cells assessed as increase in VEGFR1 protein level by Western blotting analysis; type: functional, cell-based
HUVEC [19] = assay: Effect on pro-angiogenic property in human umbilical cord derived endothelial colony forming cells assessed as increase in VEGFR2 protein phosphorylation by Western blotting analysis; type: functional, cell-based
HUVEC [20] = assay: Effect on pro-angiogenic property in human umbilical cord derived endothelial colony forming cells assessed as increase in intracellular NOTCH protein phosphorylation by Western blotting analysis; type: functional, cell-based
HUVEC [21] = assay: Effect on pro-angiogenic property in human umbilical cord derived endothelial colony forming cells assessed as increase in AKT protein phosphorylation by Western blotting analysis; type: functional, cell-based
HUVEC [22] = assay: Effect on pro-angiogenic property in human umbilical cord derived endothelial colony forming cells assessed as increase in ERK1 protein phosphorylation by Western blotting analysis; type: functional, cell-based
HUVEC [23] = assay: Effect on pro-angiogenic property in human umbilical cord derived endothelial colony forming cells assessed as increase in FZD7 level in presence of panobinostat by qRT-PCR analysis; type: functional, cell-based
HUVEC [24] = assay: Effect on pro-angiogenic property in human umbilical cord derived endothelial colony forming cells assessed as increase in KDR level in presence of panobinostat by qRT-PCR analysis; type: functional, cell-based
HUVEC [25] = assay: Effect on pro-angiogenic property in human umbilical cord derived endothelial colony forming cells assessed as increase in DLL4 level in presence of panobinostat by qRT-PCR analysis; type: functional, cell-based
HUVEC [26] = assay: Effect on pro-angiogenic property in human umbilical cord derived endothelial colony forming cells assessed as increase in CXCL12 level by qRT-PCR analysis; type: functional, cell-based
HUVEC [27] = assay: Effect on human umbilical cord derived endothelial colony forming cells assessed as decrease in H3K27me3 level by ChIP-qPCR analysis; type: functional, cell-based
HUVEC [28] = assay: Effect on human umbilical cord derived endothelial colony forming cells assessed as reversal of increase in H3K4me3 level in presence of panobinostat measured after 24 hrs of drug removal by qRT-PCR analysis; type: functional, cell-based
Mus musculus [29] = species: Mus musculus; assay: Effect on restoration of blood flow in athymic nude CD1 hindlimb ischemia mouse model in presence of panobinostat for 28 days by laser doppler perfusion imaging analysis; type: functional, organism-based; settings: time 28.0 day
Method in brief: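 Left femoral artery ligated in 8-week-old female athymic nude CD1 mice; 5 × 10^5 ECFCs pretreated with the combination or vehicle, in 50 μL PBS, given as two intramuscular injections into adductor muscle after skin closure. Perfusion measured by laser Doppler pre-op, day 0 and later days; ischemic/non-ischemic ratio, n = 7–8 mice to day 14, 3–4 to day 28.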

Mus musculus [30] = assay: In vivo upregulation of pro-angiogneic pathway in athymic nude CD1 hindlimb ischemia mouse model in presence of panobinostat treated for 28 days; type: functional, organism-based; settings: time 28.0 day
HUVEC [31] = assay: Effect on human umbilical cord derived endothelial colony forming cells assessed as decrease in H3 acetylation level in presence of panobinostat measured after removal of drug

With `CCCc1cc(C)[nH]c(=O)c1CNC(=O)c1cc(-c2ccnc(N3CCN(C)CC3)c2)cc2c1cnn2C(C)C` as the molecule, how does the Activity (HUVEC [1]) read?
The Activity was “Active”.

What about the inhibition [2] of the same molecule?
The inhibition was “Dose-Dependent Effect”.

What about the inhibition [3] of the same molecule?
The inhibition was “inactive”.

What about the inhibition [4] of the same molecule?
Its inhibition is “inactive”.

What about the inhibition [5] of the same molecule?
Its inhibition is “inactive”.

And the inhibition [6]?
The inhibition was “inactive”.

What about the inhibition [7] of the same molecule?
Its inhibition is “inactive”.

And the Activity (HUVEC [8])?
Its Activity is “Active”.

What about the Activity [9] of the same molecule?
The Activity was “Active”.

What about the Activity [10] of the same molecule?
Its Activity is “Active”.

What about the Activity [11] of the same molecule?
The Activity was “Active”.

And the Activity [12]?
The Activity was “Active”.

What about the Activity [13] of the same molecule?
The Activity was “Active”.

And the Activity [14]?
Its Activity is “Active”.

And the Activity [15]?
Its Activity is “Active”.

What about the Activity [16] of the same molecule?
The Activity was “Active”.

And the Activity [17]?
The Activity was “Active”.

And the Activity (HUVEC [18])?
The Activity was “Active”.

What about the Activity (HUVEC [19]) of the same molecule?
The Activity was “Active”.

What about the Activity (HUVEC [20]) of the same molecule?
Its Activity is “Active”.

What about the Activity (HUVEC [21]) of the same molecule?
Its Activity is “Active”.

What about the Activity (HUVEC [22]) of the same molecule?
Its Activity is “Active”.

And the Activity (HUVEC [23])?
The Activity was “Active”.

And the Activity (HUVEC [24])?
The Activity was “Active”.

And the Activity (HUVEC [25])?
Its Activity is “Active”.

What about the Activity (HUVEC [26]) of the same molecule?
Its Activity is “Active”.

What about the Activity (HUVEC [27]) of the same molecule?
Its Activity is “Active”.

What about the Activity (HUVEC [28]) of the same molecule?
Its Activity is “Active”.

What about the Activity (Mus musculus [29]) of the same molecule?
Its Activity is “Active”.

And the Activity (Mus musculus [30])?
Its Activity is “Active”.

What about the Activity (HUVEC [31]) of the same molecule?
Its Activity is “Active”.
